Reference: ChEMBL document CHEMBL4028882, “Thiazolino 2-Pyridone Amide Isosteres As Inhibitors of Chlamydia trachomatis Infectivity” (J Med Chem, 2017)
Activity calls are given as the source filed them. No cut-off for these calls is given here.

Columns and labels:
Chlamydia trachomatis [1] = assay: Antimicrobial activity against Chlamydia trachomatis serovar LGV-L2 454/Bu infected in human HeLa229 cells assessed as reduction in reinfection levels measured 44 to 48 hrs post infection by DAPI staining-based assay; assay type: functional, cell-based; conditions: HeLa 229
Procedure, shortened: (§1)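 HeLa cells were infected with C. trachomatis LGV-L2 and treated with compound. After 48 h the cells were lysed and the recovered bacteria used to infect fresh HeLa cells. Reinfection was quantified as new inclusion forming units versus cells infected with untreated bacteria. The concentration giving 95% reduction (Reinfect95) was determined from fixed concentrations of 2.5, 1.0, 0.5 and 0.25 μM.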

Staphylococcus aureus = assay: Growth inhibition of Staphylococcus aureus CCUG 1800 at 10 ug/ml after 24 hrs by disk diffusion method
Procedure, shortened: (§2)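 Disk diffusion assay of vaginal flora species (S. aureus, E. coli, L. jensenii, S. agalactiae) and the fungus C. albicans, with compound tested at 10 μg/mL.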

Chlamydia trachomatis [2] = assay: Antimicrobial activity against Chlamydia trachomatis serovar LGV-L2 454/Bu infected in human HeLa229 cells at 1 uM compound treated during 48 hrs of infection by DAPI staining-based assay; assay type: functional, cell-based
Procedure, shortened: (§3)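 Time-of-addition format of the LGV-L2 HeLa infection/reinfection assay. Compound was present during the first 24 h, the second 24 h, or throughout the 48 h infection. Infectivity was then scored against untreated controls.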

Lactobacillus jensenii = assay: Growth inhibition of Lactobacillus jensenii CCUG 33572 at 10 ug/ml after 24 hrs by disk diffusion method; procedure, shortened: as §2
Salmonella typhimurium [3] = assay: Mutagenicity in Salmonella typhimurium TA1535/TA1538 assessed as revertant colonies/plate in presence of rat liver S9 fraction at 10 ug/spot after 2 to 3 days by Ames test; assay type: toxicity; conditions: salmonella enterica subsp. enterica serovar typhimurium
Procedure, shortened: (§4)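 Mutagenicity was screened by the spot-based Ames test procedure, with compound applied at 10 μg/spot.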

Chlamydia trachomatis [4] = assay: Antimicrobial activity against Chlamydia trachomatis serovar D UW-3 infected in human HeLa229 cells assessed as reduction in reinfection levels measured 44 to 48 hrs post infection by DAPI staining-based assay; assay type: functional, cell-based; conditions: serovar D UW-3, HeLa 229
[5] = Cytotoxicity against human HeLa229 cells assessed as cell viability at 10 uM after 44 to 48 hrs by resazurin-based fluorometry relative to control; design: species or system HeLa 229; conditions: read-out: Activity
Procedure, shortened: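 HeLa host cell viability was measured with compound at 10 μM in a resazurin assay, run to exclude host toxicity as the cause of anti-infective activity.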

Candida albicans = assay: Growth inhibition of Candida albicans at 10 ug/ml after 24 hrs by disk diffusion method; procedure, shortened: as §2
Salmonella typhimurium [6] = assay: Mutagenicity in Salmonella typhimurium TA1535/TA1538 assessed as revertant colonies/plate in absense of rat liver S9 fraction at 10 ug/spot after 2 to 3 days by Ames test; assay type: toxicity; conditions: salmonella enterica subsp. enterica serovar typhimurium; procedure, shortened: as §4
Chlamydia trachomatis [7] = assay: Antimicrobial activity against Chlamydia trachomatis serovar LGV-L2 454/Bu expressing mCherry infected in human HeLa cells assessed as reduction in accumulation of BODIPY 22 in bacterial inclusions at 0.5 uM incubated for 48 hrs by BODIPY 22-based confocal microscopy
Escherichia coli = assay: Growth inhibition of Escherichia coli CCUG 17620 at 10 ug/ml after 24 hrs by disk diffusion method; procedure, shortened: as §2
Salmonella typhimurium [8] = assay: Mutagenicity in Salmonella typhimurium TA98/TA100 assessed as revertant colonies/plate in presence of rat liver S9 fraction at 10 ug/spot after 2 to 3 days by Ames test; assay type: toxicity; conditions: salmonella enterica subsp. enterica serovar typhimurium; procedure, shortened: as §4
Streptococcus agalactiae = assay: Growth inhibition of Streptococcus agalactiae CCUG 4208 at 10 ug/ml after 24 hrs by disk diffusion method; procedure, shortened: as §2
Chlamydia trachomatis [9] = assay: Antimicrobial activity against Chlamydia trachomatis serovar LGV-L2 454/Bu infected in human HeLa229 cells assessed as concentration required to reduce reinfection levels by >= 95% measured 44 to 48 hrs post infection by DAPI staining-based assay; assay type: functional; procedure, shortened: as §1
Chlamydia trachomatis [10] = assay: Antimicrobial activity against Chlamydia trachomatis serovar LGV-L2 454/Bu infected in human HeLa229 cells at 1 uM compound treated during first 24 hrs of infection by DAPI staining-based assay; assay type: functional, cell-based; procedure, shortened: as §3
Salmonella typhimurium [11] = assay: Mutagenicity in Salmonella typhimurium TA98/TA100 assessed as revertant colonies/plate in absence of rat liver S9 fraction at 10 ug/spot after 2 to 3 days by Ames test; assay type: toxicity; conditions: salmonella enterica subsp. enterica serovar typhimurium; procedure, shortened: as §4

In the case of `Nc1c(Cc2cccc3ccccc23)c(C2CC2)c2n(c1=O)C(n1cc(-c3ccccc3)nn1)CS2` (configuration not stated), the EC50 (Chlamydia trachomatis [1]) is reported as 13 nM, the “growth inhibition (GI)” value (Staphylococcus aureus) is reported as “Non-Toxic” and the Activity (Chlamydia trachomatis [2]) is reported as “Active”. For the same compound, the “growth inhibition (GI)” value (Lactobacillus jensenii) was “Non-Toxic”, the Activity (Salmonella typhimurium [3]) was “Non-Toxic” and the EC50 (Chlamydia trachomatis [4]) was 35 nM. For the same compound, the viability at 10 µM [5] was 105%, the “growth inhibition (GI)” value (Candida albicans) was “Non-Toxic” and the Activity (Salmonella typhimurium [6]) was “Non-Toxic”. The Activity (Chlamydia trachomatis [7]) was “Active”, the “growth inhibition (GI)” value (Escherichia coli) was “Non-Toxic” and the Activity (Salmonella typhimurium [8]) was “Non-Toxic”. For the same compound, the “growth inhibition (GI)” value (Streptococcus agalactiae) was “Non-Toxic”, the Activity (Chlamydia trachomatis [9]) was 0.25 µM and the Activity (Chlamydia trachomatis [10]) was “inactive”. For the same compound, the Activity (Salmonella typhimurium [11]) was “Non-Toxic”.
For `O=c1cc(Cc2cccc3ccccc23)c(C2CC2)c2n1C(c1nc(-c3ccccc3)c[nH]1)CS2` (configuration not stated), the viability at 10 µM [5] was 106% and the Activity (Chlamydia trachomatis [9]) was 2.5 µM.
With `O=c1cc(Cc2cccc3ccccc23)c(C2CC2)c2n1C(n1cc(-c3ccccc3)nn1)CS2` (configuration not stated) the EC50 (Chlamydia trachomatis [1]) was 18 nM, the “growth inhibition (GI)” value (Staphylococcus aureus) was “Non-Toxic” and the Activity (Chlamydia trachomatis [2]) was “Active”. The “growth inhibition (GI)” value (Lactobacillus jensenii) was “Non-Toxic”, the Activity (Salmonella typhimurium [3]) was “Non-Toxic” and the EC50 (Chlamydia trachomatis [4]) was 37 nM. The viability at 10 µM [5] was 96%, the “growth inhibition (GI)” value (Candida albicans) was “Non-Toxic” and the Activity (Salmonella typhimurium [6]) was “Non-Toxic”. For the same compound, the Activity (Chlamydia trachomatis [7]) was “Active”, the “growth inhibition (GI)” value (Escherichia coli) was “Non-Toxic” and the Activity (Salmonella typhimurium [8]) was “Non-Toxic”. For the same compound, the “growth inhibition (GI)” value (Streptococcus agalactiae) was “Non-Toxic”, the Activity (Chlamydia trachomatis [9]) was 0.25 µM and the Activity (Chlamydia trachomatis [10]) was “inactive”. For the same compound, the Activity (Salmonella typhimurium [11]) was “Non-Toxic”.
For `O=C(CNC(=O)C1CSc2c(C3CC3)c(Cc3cccc4ccccc34)cc(=O)n21)c1ccccc1` (configuration not stated), the viability at 10 µM [5] was 107% and the Activity (Chlamydia trachomatis [9]) was 2.5 µM.
In the case of `Cc1cccc(-c2n[nH]c(C3CSc4c(C5CC5)c(Cc5cccc6ccccc56)cc(=O)n43)n2)c1` (configuration not stated), the viability at 10 µM [5] is reported as 95% and the Activity (Chlamydia trachomatis [9]) is reported as 0.5 µM.
Work on `O=C(NC1CSc2c(C3CC3)c(Cc3cccc4ccccc34)cc(=O)n21)c1ccccc1` (configuration not stated) yielded a viability at 10 µM [5] of 114% and an Activity (Chlamydia trachomatis [9]) of 2.5 µM.
Compound `O=c1cc(Cc2cccc3ccccc23)c(C2CC2)c2n1C(c1nc(-c3ccccc3)co1)CS2` (configuration not stated) has a viability at 10 µM [5] of 83% and an Activity (Chlamydia trachomatis [9]) of 2.5 µM.
For `O=c1cc(Cc2cccc3ccccc23)c(C2CC2)c2n1C(c1ncc(-c3ccccc3)s1)CS2` (configuration not stated), the viability at 10 µM [5] was 97% and the Activity (Chlamydia trachomatis [9]) was greater than 2.5 µM.
`O=c1cc(Cc2cccc3ccccc23)c(C2CC2)c2n1C(c1nc(-c3ccccc3)no1)CS2` (configuration not stated) gave a viability at 10 µM [5] of 99% and an Activity (Chlamydia trachomatis [9]) greater than 2.5 µM.
Work on `CC(C)(C)OC(=O)NC1CSc2c(C3CC3)c(Cc3cccc4ccccc34)cc(=O)n21` (configuration not stated) yielded a viability at 10 µM [5] of 105% and an Activity (Chlamydia trachomatis [9]) greater than 2.5 µM.
For `O=c1cc(Cc2cccc3ccccc23)c(C2CC2)c2n1C(c1nc(-c3ccccc3)n[nH]1)CS2` (configuration not stated), the viability at 10 µM [5] was 98% and the Activity (Chlamydia trachomatis [9]) was 0.5 µM.
`Nc1c(Cc2cccc3ccccc23)c(C2CC2)c2n(c1=O)C(c1nc(-c3ccccc3)n[nH]1)CS2` (configuration not stated) gave a viability at 10 µM [5] of 100% and an Activity (Chlamydia trachomatis [9]) of 0.25 µM.
Work on `O=C(NS(=O)(=O)c1ccccc1)C1CSc2c(C3CC3)c(Cc3cccc4ccccc34)cc(=O)n21` (configuration not stated) yielded a viability at 10 µM [5] of 105% and an Activity (Chlamydia trachomatis [9]) greater than 2.5 µM.
Work on `O=c1cc(Cc2cccc3ccccc23)c(C2CC2)c2n1C(NS(=O)(=O)c1ccccc1)CS2` (configuration not stated) yielded a viability at 10 µM [5] of 114% and an Activity (Chlamydia trachomatis [9]) greater than 2.5 µM.
With `Nc1c(Cc2cccc3ccccc23)c(C2CC2)c2n(c1=O)C(C(=O)Nc1ccccc1)CS2` (configuration not stated) the Activity (Salmonella typhimurium [3]) was “Non-Toxic”, the Activity (Salmonella typhimurium [6]) was “Non-Toxic” and the Activity (Salmonella typhimurium [8]) was “Non-Toxic”. The Activity (Salmonella typhimurium [11]) was “Non-Toxic”.
Work on `O=c1cc(Cc2cccc3ccccc23)c(C2CC2)c2n1C(c1nnc(-c3ccccc3)o1)CS2` (configuration not stated) yielded a viability at 10 µM [5] of 103% and an Activity (Chlamydia trachomatis [9]) of 1 µM.
